Source: paper PMC3672992 (Therapeutic drug monitoring, 2008)
Read-outs that look alike come from different tables or passages of the source. One block for each compound: values may come before it.

Columns and labels:
[1] = without ritonavir boosting, cited from earlier work
[2] = cited from earlier work
[3] = Steady-state plasma pharmacokinetics of total ritonavir; assay type: in vivo, human
How it was run: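 HIV-infected Caucasian adults took protease-inhibitor combination capsules at 400/100 mg twice daily (266/66 mg if under 50 kg) with standardized meals. After at least 2 wk of dosing, blood was drawn predose and 1, 2, 3, 4, 6, 8 and 12 h after the morning dose. EDTA plasma (600g, 10 min) was stored at −80°C and assayed by HPLC-UV (linear 100–16,000 ng/mL). Ctrough is the predose, noncompartmental value.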

[4] = patients with significant liver fibrosis; cited from earlier work
[5] = mild hepatic impairment group; cited from earlier work
[6] = Steady-state pharmacokinetics of unbound lopinavir; assay type: in vivo, human
[7] = Steady-state plasma pharmacokinetics of total lopinavir; assay type: in vivo, human; conditions: for Total lopinavir Ctrough / Total lopinavir tmax: steady-state, median (IQR)
[8] = Group I HIV+/HCV−, n=12, median (IQR)
[9] = Group II HIV+/HCV+, n=18, median (IQR)
[10] = Group III HIV+/HCV+ with cirrhosis, n=6, median (IQR)
[11] = Group III HIV+/HCV+ with cirrhosis, n=9

Structure (SMILES): Cc1c(O)cccc1C(=O)N[C@@H](CSc1ccccc1)[C@H](O)CN1C[C@H]2CCCC[C@H]2C[C@H]1C(=O)NC(C)(C)C [NFV, nelfinavir]
NFV AUC(0–12) fold higher relative to noncoinfected HIV+ control group ([1]; HIV+/HCV+ patients with cirrhosis): 2.5 fold
NFV AUC(0–12) fold higher relative to noncoinfected HIV+ control group ([1]; HIV+/HCV+ patients): 1.3 fold

Structure (SMILES): O=C1Nc2ccc(Cl)cc2[C@@](C#CC2CC2)(C(F)(F)F)O1 [efavirenz]
Efavirenz plasma concentration ([2]; HCV-coinfected individuals without cirrhosis): 1.9 µg/mL
Efavirenz plasma concentration ([2]; patients with cirrhosis, P = 0.001): 3.4 µg/mL

Total ritonavir Ctrough ([3]; Group I HIV+/HCV−, n=14, median (IQR)): 0.57 (0.51–0.77) μg/mL
Total ritonavir Ctrough ([3]; Group II HIV+/HCV+, n=15, median (IQR)): 0.50 (0.23–0.73) μg/mL
Total ritonavir Ctrough ([3]; Group III HIV+/HCV+ with cirrhosis, n=4, median (IQR)): 0.70 (0.65–0.72) μg/mL
Structure (SMILES): CC(C)c1nc(CN(C)C(=O)N[C@H](C(=O)N[C@@H](Cc2ccccc2)C[C@H](O)[C@H](Cc2ccccc2)NC(=O)OCc2cncs2)C(C)C)cs1 [ritonavir]

Structure (SMILES): CCC[C@@]1(CCc2ccccc2)CC(O)=C([C@H](CC)c2cccc(NS(=O)(=O)c3ccc(C(F)(F)F)cn3)c2)C(=O)O1 [tipranavir]
Change in tipranavir concentrations [4]: significant increase

Unbound lopinavir AUCu(0–12) [6, 8]: 0.87 (0.77–1.21) μg*h/mL
Unbound lopinavir Cu,max [6, 8]: 0.12 (0.10–0.14) μg/mL
Unbound lopinavir Cu,trough [6, 8]: 0.05 (0.03–0.08) μg/mL
Unbound lopinavir AUCu(0–12) [6, 9]: 1.21 (0.73–1.43) μg*h/mL
Unbound lopinavir Cu,max [6, 9]: 0.13 (0.10–0.18) μg/mL
Unbound lopinavir Cu,trough [6, 9]: 0.07 (0.05–0.10) μg/mL
Unbound lopinavir AUCu(0–12) [6, 10]: 1.41 (1.14–1.85) μg*h/mL
Unbound lopinavir Cu,max [6, 10]: 0.16 (0.14–0.18) μg/mL
Unbound lopinavir Cu,trough [6, 10]: 0.08 (0.03–0.10) μg/mL
Total lopinavir Ctrough ([7]; Group I HIV+/HCV−, n=24): 7.4 (4.1–10.0) μg/mL
Total lopinavir Ctrough ([7]; Group II HIV+/HCV+, n=23): 6.4 (4.5–10.1) μg/mL
Total lopinavir tmax ([7]; Group II HIV+/HCV+, n=23): 4.0 (4.0–6.0) h
Total lopinavir Ctrough [7, 11]: 7.0 (5.7–7.6) μg/mL
Total lopinavir tmax [7, 11]: 4.0 (4.0–6.0) h
Increase in drug clearance (compensatory effect) ([7]; HIV/HCV-coinfected patients with cirrhosis versus HIV+/HCV− patients): ~ 29%
Structure (SMILES): Cc1cccc(C)c1OCC(=O)N[C@@H](Cc1ccccc1)[C@@H](O)C[C@H](Cc1ccccc1)NC(=O)[C@H](C(C)C)N1CCCNC1=O [lopinavir]
Percentage of unbound LPV [5]: 0.89%
